The nature of assay [1]: Inhibition of HCV1a H77 NS5B assessed as [3H]UTP incorporation into RNA by scintillation counting. The arrangement: species or system Hepatitis C virus (isolate H77). An outline of the steps: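 Two-fold serial inhibitor dilutions were preincubated for 15 min at room temperature with NS5B (genotype 1a H77 or genotype 1b BK, 20-50 nM) in 20 mM Tris-Cl pH 7.4, 2 mM MnCl₂, 1 mM DTT, 1 mM EDTA and 60-125 µM GTP. Reactions were started with 20 µM CTP, 20 µM ATP, 1 µM ³H-UTP, 5 nM template RNA and RNase inhibitor, then run 2-4 h at room temperature.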

The subject of assay [2] is Hepatitis C virus. The assay can be described thus: Antiviral activity against HCV1a H77 assessed as inhibition of viral replication by cell-based replicon assay. Particulars: genotype 1a H77. It counts as functional, organism-based, Hepacivirus hominis. An outline of the steps:
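Stable luciferase-reporter subgenomic replicon Huh-7 lines (1a H77; 1b Con1) were seeded at 5000 cells/well in DMEM with 5% FBS. The next day an eight-point half-log dilution series was added from DMSO stocks. After 3 days the cells were lysed, luciferin was added and luminescence was read. EC₅₀ came from percent inhibition of replication at each concentration.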
(Replicon systems follow genome replication, usually without infectious particles.)

As for `CC(C)(C)CCC1(NCc2cccnc2)C(=O)C(C2=NS(=O)(=O)c3cc(NS(C)(=O)=O)ccc3N2)=C(O)c2ccccc21` (stereo not drawn), the IC50 in assay [1] came out at 10 nM. The EC50 in assay [2] turned out to be 15 nM. For `COc1cccc(CNC2(CCC(C)C)C(=O)C(C3=NS(=O)(=O)c4cc(NS(C)(=O)=O)ccc4N3)=C(O)c3ccccc32)c1` (stereo not drawn), in that order: 14 nM and 38 nM. With `CC(C)(C)CCC1(NCc2ccccc2C(F)(F)F)C(=O)C(C2=NS(=O)(=O)c3cc(NS(C)(=O)=O)ccc3N2)=C(O)c2ccccc21` (stereo not drawn), in assay [1], the IC50 came to 33 nM. Moreover, the EC50 in assay [2] stood at 35 nM. For `CC(C)CCC1(NCc2ccccc2)C(=O)C(C2=NS(=O)(=O)c3cc(NS(C)(=O)=O)ccc3N2)=C(O)c2ccccc21` (stereo not drawn), in that order: 19 nM and 34 nM.

`CC(C)(C)CCC1(NCc2ccccc2)C(=O)C(C2=NS(=O)(=O)c3cc(NS(C)(=O)=O)ccc3N2)=C(O)c2ccccc21` (stereo not drawn): the IC50 in assay [1] is 17 nM. Besides, in assay [2], the EC50 is 10 nM. For `CC(C)(C)CCC1(NCc2ccc(C#N)cc2)C(=O)C(C2=NS(=O)(=O)c3cc(NS(C)(=O)=O)ccc3N2)=C(O)c2ccccc21` (stereo not drawn), in that order: 13 nM and 17 nM. On the same counts, the results for `CC(C)CCC1(NC(N)=O)C(=O)C(C2=NS(=O)(=O)c3cc(NS(C)(=O)=O)ccc3N2)=C(O)c2ccccc21` (stereo not drawn) are 27 nM and 576 nM.

Consider `CC(C)CCC1(N)C(=O)C(C2=NS(=O)(=O)c3cc(NS(C)(=O)=O)ccc3N2)=C(O)c2ccccc21` (stereo not drawn), for which the IC50 in assay [1] was 12 nM. Further, in assay [2], the EC50 came out at 29 nM. On the same counts, the results for `CC(C)CCC1(NS(C)(=O)=O)C(=O)C(C2=NS(=O)(=O)c3cc(NS(C)(=O)=O)ccc3N2)=C(O)c2ccccc21` (stereo not drawn) are 24 nM and 69 nM. As to `CON(C(C)=O)C1(CCC(C)C)C(=O)C(C2=NS(=O)(=O)c3cc(NS(C)(=O)=O)ccc3N2)=C(O)c2ccccc21` (stereo not drawn), the IC50 in assay [1] stood at 83 nM. In the case of `CC(C)(C)CCC1(NCc2csc3ccccc23)C(=O)C(C2=NS(=O)(=O)c3cc(NS(C)(=O)=O)ccc3N2)=C(O)c2ccccc21` (stereo not drawn), in assay [1], the IC50 stood at 19 nM. Moreover, the EC50 in assay [2] is 13 nM. Take `COc1cccc(CNC2(CCC(C)(C)C)C(=O)C(C3=NS(=O)(=O)c4cc(NS(C)(=O)=O)ccc4N3)=C(O)c3ccccc32)c1` (stereo not drawn): in assay [1], the IC50 is 13 nM. For the same compound, the EC50 in assay [2] is 20 nM. As for `CC(C)CCC1(NC(=O)c2ccccc2)C(=O)C(C2=NS(=O)(=O)c3cc(NS(C)(=O)=O)ccc3N2)=C(O)c2ccccc21` (stereo not drawn), in assay [1], the IC50 came out at 108 nM. Same read-out and setting: with `CC(C)(C)CCC1(NC(=O)c2ccccc2)C(=O)C(C2=NS(=O)(=O)c3cc(NS(C)(=O)=O)ccc3N2)=C(O)c2ccccc21` (stereo not drawn) the figure was 151 nM.

Regarding `COc1ccc(CNC2(CCC(C)(C)C)C(=O)C(C3=NS(=O)(=O)c4cc(NS(C)(=O)=O)ccc4N3)=C(O)c3ccccc32)cc1` (stereo not drawn), the IC50 in assay [1] turned out to be 13 nM. In assay [2], the EC50 came to 13 nM. With `Cc1cc(C)c(CNC2(CCC(C)(C)C)C(=O)C(C3=NS(=O)(=O)c4cc(NS(C)(=O)=O)ccc4N3)=C(O)c3ccccc32)c(C)c1` (stereo not drawn), the IC50 in assay [1] was 33 nM. Besides, the EC50 in assay [2] worked out at 60 nM. For `CC(C)(C)CCC1(NCc2ccc(O)cc2)C(=O)C(C2=NS(=O)(=O)c3cc(NS(C)(=O)=O)ccc3N2)=C(O)c2ccccc21` (stereo not drawn), in that order: 20 nM and 13 nM.

For `CC(C)(C)CCC1(NCc2ccc(-c3ccccc3)cc2)C(=O)C(C2=NS(=O)(=O)c3cc(NS(C)(=O)=O)ccc3N2)=C(O)c2ccccc21` (stereo not drawn), the IC50 in assay [1] was determined as 27 nM. Turning to `CC(C)(C)CCC1(NCc2ccco2)C(=O)C(C2=NS(=O)(=O)c3cc(NS(C)(=O)=O)ccc3N2)=C(O)c2ccccc21` (stereo not drawn), the IC50 in assay [1] came to 12 nM. Moreover, the EC50 in assay [2] was 10 nM. On to `CC(C)(C)CCC1(NCc2ccc(OCc3ccccc3)cc2)C(=O)C(C2=NS(=O)(=O)c3cc(NS(C)(=O)=O)ccc3N2)=C(O)c2ccccc21` (stereo not drawn), for which the IC50 in assay [1] turned out to be 27 nM. Besides, in assay [2], the EC50 worked out at 118 nM. As for `COC(=O)NC1(CCC(C)C)C(=O)C(C2=NS(=O)(=O)c3cc(NS(C)(=O)=O)ccc3N2)=C(O)c2ccccc21` (stereo not drawn), in assay [1], the IC50 is 25 nM. Moreover, the concentration giving a half-maximal response (EC50) in assay [2] was 210 nM.

What is called IC50 is the concentration that gives 50% inhibition. For orientation: EC50 means the concentration at which the effect is half-maximal.

(Values after ChEMBL document CHEMBL1138515, “Synthesis and biological characterization of B-ring amino analogues of potent benzothiadiazine hepatitis C virus polymerase inhibitors” (J Med Chem, 2009).)
